Key:
Format in all cases: functional, cell-based
HL-60 = experiment: Cytotoxicity against human HL60 cells assessed as growth inhibition after 48 hrs by MTS assay; conditions: HL-60, 48 h
How it was run: (§1)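 Cell lines from ATCC, grown in RPMI-1640 or DMEM with 10% FBS at 37 °C, 5% CO2. Cells seeded, incubated 12 h at 37 °C, then screened at 40 μM for 48 h with MTS read-out. Where growth inhibition reached 50%, retested at 0.064, 0.32, 1.6, 8 and 40 μM in triplicate. Cisplatin and paclitaxel were positive controls. IC50 by Reed and Muench method.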

SMMC-7721 = experiment: Cytotoxicity against human SMMC7721 cells assessed as growth inhibition after 48 hrs by MTS assay; conditions: SMMC-7721, 48 h; how it was run: as §1
A549 = experiment: Cytotoxicity against human A549 cells assessed as growth inhibition after 48 hrs by MTS assay; conditions: A549, 48 h; how it was run: as §1
MCF7 = experiment: Cytotoxicity against human MCF7 cells assessed as growth inhibition after 48 hrs by MTS assay; conditions: MCF7, 48 h; how it was run: as §1
SW480 = experiment: Cytotoxicity against human SW480 cells assessed as growth inhibition after 48 hrs by MTS assay; conditions: SW480, 48 h; how it was run: as §1
RAW264.7 = experiment: Inhibition of nitric oxide production in LPS-stimulated mouse RAW264.7 cells after 18 hrs by griess reagent based plate reader analysis; conditions: RAW264.7, 18 h
How it was run: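 RAW264.7 macrophages seeded at 2 × 10^5 cells/well. Treated with serial dilutions (top concentration 25 μM), then stimulated with LPS 1 μg/mL for 18 h. Supernatant NO measured with Griess reagents, absorbance 550 nm. MG-132 was the positive control. Viability was checked in parallel by MTT (595 nm) to exclude cytotoxic interference.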

| SMILES | IC50 (HL-60) | IC50 (SMMC-7721) | IC50 (A549) | IC50 (MCF7) | IC50 (SW480) | IC50 (RAW264.7) |
| --- | --- | --- | --- | --- | --- | --- |
| C=C1C(=O)[C@]23[C@H](O)[C@H]1[C@@H](O)C[C@H]2[C@]1(C)CCC[C@](C)(CO)[C@H]1C[C@H]3OC(C)=O | > 10 µM | > 10 µM | > 10 µM | > 10 µM | 6.9 µM | 16.8 µM |
| C=C1C(=O)[C@@]23[C@H](O)C[C@@H]4[C@@](C)(CO)CCC[C@@]4(C)[C@@H]2C[C@H](O)[C@@H]1[C@H]3OC(C)=O | > 10 µM | > 10 µM | > 10 µM | > 10 µM | 8.6 µM | 16.5 µM |
| C=C1C(=O)[C@]23[C@H](O)[C@H]1[C@@H](O)C[C@H]2[C@]1(C)CCC[C@](C)(COC(C)=O)[C@H]1C[C@H]3OC(C)=O | 2.9 µM | 3.5 µM | 2.7 µM | 1.6 µM | 0.9 µM | 5 µM |
| C=C1C(=O)[C@]23C[C@H]1[C@@H](O)C[C@H]2[C@]1(C)CCC[C@](C)(CO)[C@H]1C[C@H]3O | 3.6 µM | 4 µM | 4.4 µM | 4.9 µM | 1.4 µM | 3.5 µM |
| C=C1[C@H]2[C@@H](O)[C@@]3([C@H](O)C[C@@H]4[C@@](C)(CO)CCC[C@@]4(C)[C@@H]3C[C@@H]2O)[C@@H]1O | > 10 µM | > 10 µM | > 10 µM | > 10 µM | > 10 µM |  |
| C=C1C(=O)[C@@]23[C@H](O)C[C@@H]4C(C)(C)[C@H](O)CC[C@@]4(C)[C@@H]2[C@@H](O)[C@H](O)[C@@H]1[C@H]3O | > 10 µM | > 10 µM | > 10 µM | > 10 µM | > 10 µM |  |
| C=C1C(=O)[C@@]23[C@H](O)C[C@@H]4[C@@](C)(CO)[C@H](O)CC[C@@]4(C)[C@@H]2C[C@H](O)[C@@H]1[C@H]3O | > 10 µM | > 10 µM | > 10 µM | > 10 µM | > 10 µM |  |
| C=C1[C@@H]2CC[C@H]3[C@]4(C)CCC(=O)[C@](C)(CO)[C@H]4CC[C@]3(C2)[C@@H]1O | > 10 µM | > 10 µM | > 10 µM | > 10 µM | > 10 µM |  |
| C=C1C(=O)[C@@]23CC[C@@H]4[C@@](C)(CO)[C@H](O)CC[C@@]4(C)[C@@H]2C[C@H](O)[C@@H]1C3 | 4.1 µM | 4.1 µM | 3.7 µM | 4.8 µM | 2.7 µM | 4.7 µM |
| C=C1C(=O)[C@@]23C[C@H](O)[C@@H]4C(C)(C)CCC[C@@]4(C)[C@@H]2[C@@H](O)C[C@@H]1[C@H]3O | 4.8 µM | 5.1 µM | 5.1 µM | 3.7 µM | 2.3 µM | 2.5 µM |
| C=C1C(=O)[C@@]23CC(=O)[C@@H]4C(C)(C)CCC[C@@]4(C)[C@@H]2[C@@H](O)C[C@@H]1[C@H]3O | 3.1 µM | 0.8 µM | 1 µM | 1.6 µM | 1 µM | 1.1 µM |
| C=C1C(=O)[C@@]23CC[C@H]4[C@@](C)(CCC[C@]4(C)C=O)[C@@H]2C[C@H](O)[C@@H]1[C@H]3O | 3.2 µM | 1.4 µM | 0.9 µM | 1.7 µM | 1 µM | 1.9 µM |
| C=C1[C@H]2C[C@@]3(CC[C@@H]4[C@@](C)(CO)CCC[C@@]4(C)[C@@H]3C[C@@H]2O)[C@@H]1O | > 10 µM | > 10 µM | > 10 µM | > 10 µM | > 10 µM | 23.9 µM |
| C=C1C(=O)[C@@]23[C@H](O)C[C@@H]4[C@@](C)(CO)CCC[C@@]4(CO)[C@@H]2C[C@H](O)[C@@H]1[C@H]3O | > 10 µM | > 10 µM | > 10 µM | > 10 µM | > 10 µM |  |
| C=C1C(=O)[C@@]23CC[C@@H]4[C@@](C)(CO)CCC[C@@]4(C=O)[C@@H]2CC[C@@H]1[C@H]3O | > 10 µM | > 10 µM | > 10 µM | > 10 µM | > 10 µM | 9.9 µM |

— ChEMBL document CHEMBL3233000, “Cytotoxic ent-kaurane diterpenoids from Isodon wikstroemioides” (J Nat Prod, 2014)
